Assay outcomes (PubChem BioAssay)
The list is not random: actives were taken first. Their share in the collection is about 4%.
E-selectin induc = E-selectin induction in HUVECs, primary screen, imaging, HUVEC, immunofluorescence imaging, single point. activation, % at 7.58 µM. 260,000 compounds, 0.37% hits. normalized: neutral wells 0, TNF-alpha wells 100. P16581;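 active means mean E-selectin-positive cell signal at least 10% of the positive control, reached in at least 60% of replicates, without over 20% cell loss; inconclusive means no rule given, readout overlaps actives, possibly toxicity-flagged; inactive means the rest, including those meeting only one limit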
Target sequence (P16581 whole entry, looked up): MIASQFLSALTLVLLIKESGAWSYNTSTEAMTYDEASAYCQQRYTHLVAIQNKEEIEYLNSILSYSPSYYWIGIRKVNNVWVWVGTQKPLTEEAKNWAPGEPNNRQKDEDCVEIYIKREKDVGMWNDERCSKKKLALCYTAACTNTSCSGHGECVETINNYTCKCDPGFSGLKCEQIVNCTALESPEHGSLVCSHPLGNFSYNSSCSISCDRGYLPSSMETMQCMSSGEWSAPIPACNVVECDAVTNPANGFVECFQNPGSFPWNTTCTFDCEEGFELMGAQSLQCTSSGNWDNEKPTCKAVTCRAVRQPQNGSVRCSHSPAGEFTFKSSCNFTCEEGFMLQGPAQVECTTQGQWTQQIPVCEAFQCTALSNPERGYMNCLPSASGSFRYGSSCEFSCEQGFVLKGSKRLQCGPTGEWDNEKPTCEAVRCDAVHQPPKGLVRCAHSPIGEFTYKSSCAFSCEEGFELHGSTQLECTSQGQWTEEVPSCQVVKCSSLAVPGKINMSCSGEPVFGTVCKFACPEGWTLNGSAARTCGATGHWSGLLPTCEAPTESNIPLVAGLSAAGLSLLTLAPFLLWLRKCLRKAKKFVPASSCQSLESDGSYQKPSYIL
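assay system = HUVEC, human umbilical vein endothelial cells | input = 3,000 HUVEC seeded per well | medium = EGM-2 growth medium on 0.1% gelatin-coated wells | dosing = one compound dose added by pin transfer | signal = immunofluorescence imaging | read-out basis = % PE-positive cells | control set = TNF-alpha, DMSO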
Statin myotox sup = suppressors of statin myotoxicity in C2C12 myotubes, primary screen, cell-based, single point, plate reader | AID 602340, 2012 | C2C12 myotubes + simvastatin, ATP luminescence, 48 h; scaled: DMSO 0, geranylgeraniol control 100 | 330,000 compounds, 0.78% hits | rescue of ATP level, % at 7.49 µM;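 active means mean ATP rescue above about 67%, or every replicate alone reaching that limit, limit read from the data, passing the limit was not always enough; inconclusive means no clear call, values can overlap the other calls; inactive means mean under the limit and some replicate under it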;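 further: myotubes were challenged with 10 µM simvastatin during compound exposure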
FGF22 binding-1 = binders of human FGF22 protein, primary screen, FGF22 synaptogenesis inhibitor project, biophysical, thermal shift, single point. Fibroblast growth factor 22 (Homo sapiens), Q9HCT0. recombinant FGF22 thermal shift, SYPRO orange fluorescence; percent of sucrose octasulfate shift, DMSO zero. activity (Tm shift, normalised), % at 9.99 µM. 340,000 compounds, 1.5% hits;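 active means mean Tm shift, scaled 0 neutral to 100 positive control, at about 1.3% or above, every replicate too, limit read from the data; inconclusive means no clear call, values can overlap the other calls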
Target sequence (Q9HCT0 whole entry, looked up): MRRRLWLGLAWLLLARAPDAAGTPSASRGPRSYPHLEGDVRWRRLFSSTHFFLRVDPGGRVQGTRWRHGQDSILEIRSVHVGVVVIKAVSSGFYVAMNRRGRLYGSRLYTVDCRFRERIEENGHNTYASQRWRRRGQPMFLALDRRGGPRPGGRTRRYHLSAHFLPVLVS
SIRT5 inh = SIRT5 desuccinylase inhibitors, primary screen, biochemical, fluorescence imaging, single point, set 5. NAD-dependent protein deacylase sirtuin-5, mitochondrial (Homo sapiens), Q9NXA8. Purified SirT5, succinyl-peptide AMC, trypsin-coupled fluorescence. inhibition, % at 15 µM. 330,000 compounds, 1.1% hits; in the data active means inhibition above about 15%; inconclusive means no clear call, values can overlap the other calls
Ecoli rRNA inh = reduced GFP signal of wild-type E. coli, primary screen, bacterial rRNA inhibitor project, GFP/RFP fluorescence, OD600, single point | AID 720706, 2013 | GFP signal change (wild-type ribosome), % (test concentration not listed) | 350,000 compounds, 1.6% hits | E. coli WT GFP vs humanized-ribosome RFP mutants, 24 h; stronger effect = lower value; DMSO median 0, no signal -100;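 active means significant combined selectivity score with lowered wild-type GFP, culture density cut under 30%, mutant RFP and density less affected; inactive means any of these conditions unmet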
FN deposition inh = inhibitors of fibronectin matrix deposition, primary screen, AH1F cells, Alexa488-fibronectin fluorescence, plate reader | 350,000 compounds, 0.086% hits | AH1F fibroblasts, overnight | inhibition, % at 12.6 µM | AID 743247, 2014;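 active means mean inhibition across replicates of 30% or more, regardless of how many single replicates reach that level; inconclusive means mean under 30% yet at least half of replicates reach 30%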
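Test system: AH1F fibroblast monolayer depositing Alexa488-labelled fibronectin into matrix. Input: 10000 cells per well. Technique: fluorescence, ex 485 nm, em 525 nm. Buffer or medium: DMEM plus 2% serum, read in PBS. Timing: 1 h cell adhesion before compound, then overnight fibronectin incubation. Compound: single dose, pinned. Read-out basis: inhibition from reduced deposited-fibronectin fluorescence.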
FGF22 binding-2 = binders of human FGF22 protein, dose response, FGF22 synaptogenesis inhibitor project, biophysical, thermal shift, cherry-pick retest. 1,000 compounds, 2% hits. shares compounds with FGF22 binding-1. recombinant FGF22 thermal shift, SYPRO orange fluorescence. thermal shift activity, °C (ΔTm) at 38 µM;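 active means fitted rise in melting shift crosses a set limit at or below the top valid dose tested; inconclusive means flat fit at mid-level activity, or a poor quality fit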
TSA no protein = compound-only thermal shift signal without protein, dose response, artefact control for FGF22 binder project, biochemical, cherry-picked samples, RT-PCR instrument | AC50, µM (top dose mostly 38 µM) | 1,000 compounds, 2% hits | compound-only SYPRO orange thermal shift counter-screen, no protein | shares compounds with FGF22 binding-1;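 active means rising signal whose fitted curve reaches the 0.54 level within the top valid dose, showing a melting point, actives reach about 13 µM in these data; inactive means the rest, including activity in the opposite direction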; further: value is where the raw curve crosses a fixed level and not half-maximal
AID977621 = growth inhibition of wild-type GFP E. coli, dose response, H69 mutant RFP, cherry-pick | E. coli wild-type GFP strain growth, fluorescence, 24 h | activity change, negative = inhibition at 50 µM | shares compounds with Ecoli rRNA inh | 1,900 tested, under 10 active | AID 977621, 2014;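 active means Wild-type ribosome reporter drop at least double the humanized mutant ribosome reporter drop, growth loss under a set limit; inconclusive means no clear call, values can overlap the other calls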;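 further: wild-type GFP and H69 mutant RFP strains grown together 50/50 in each well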
AID977628 = E. coli growth inhibition, wild-type GFP versus h24 humanized RFP strain, dose response, h24 mutant RFP vs wild-type GFP, cherry-pick; shares compounds with Ecoli rRNA inh; E. coli WT GFP strain growth, fluorescence, 24 h; activity change, negative = inhibition at 50 µM; 1,900 tested, under 10 active; AID 977628, 2014;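 active means compound lowering the normal-ribosome reporter at least twice as much as the humanized-ribosome reporter, growth loss under a set limit; inconclusive means no clear call, values can overlap the other calls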;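 further: wild-type GFP and h24 humanized RFP strains co-cultured 1 to 1 per well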
Each line names hits and unclear results; the compound was inactive in the other large screens (follow-up assays come after a bar, where shown).

CC=Cc1ccc2n(c1=O)C[C@H]1[C@H](CO)[C@@H](C(=O)OC)[C@@H]2N1C(=O)CC1CC1 (mixture of isomers)	none (no result: FN deposition inh)
O=C(Nc1ccccc1)c1cccn(Cc2ccccc2)c1=O	FGF22 binding-1 1.4 (no result: Statin myotox sup) | FGF22 binding-2 inactive | TSA no protein inactive
COC(=O)[C@H]1[C@H](CO)[C@H]2Cn3c(ccc(-c4ccc(OC)cc4)c3=O)[C@@H]1N2C(=O)c1ccccc1F	none (no result: FN deposition inh)
CC(C)CCn1c(N)c(C(=O)NCc2cccs2)c2nc3ccccc3nc21	Ecoli rRNA inh -21.9 (no result: E-selectin induc, Statin myotox sup, FN deposition inh) | AID977621 inactive | AID977628 inconclusive
O=C(Cc1ccccn1)N1CCCCN2[C@H](C1)[C@H](c1ccc(-c3ccccc3)cc1)[C@@H]2CO	none (no result: Statin myotox sup, FN deposition inh)
CC(C)Cc1nc(N2CCNCC2)c(C#N)c2c1CCC2	Ecoli rRNA inh -20.7 (no result: Statin myotox sup) | AID977621 inactive
COc1cccc(-c2ccc([C@@H]3[C@@H](CO)N4CCCCN(C(=O)Cc5ccncc5)C[C@@H]34)cc2)c1	FGF22 binding-1 1.4 (no result: Statin myotox sup) | FGF22 binding-2 inactive | TSA no protein inactive
CC(=O)Nc1ccc(S(=O)(=O)N2Cc3ccccc3-n3nncc3C2)cc1	FGF22 binding-1 23.2 | FGF22 binding-2 inactive | TSA no protein inactive
O=C(NCCN1CCC2(CC1)C(=O)NCN2c1ccccc1)c1ccc2ccccc2c1	FGF22 binding-1 1.9 (no result: Statin myotox sup, SIRT5 inh) | FGF22 binding-2 inactive | TSA no protein inactive
CCOC(=O)C1(CCOc2ccccc2)CCN(C2Cc3ccccc3C2)CC1	none (no result: E-selectin induc, Statin myotox sup)
CCOC(=O)C12C(=O)OCC1C2c1ccccc1 (stereo not drawn)	Ecoli rRNA inh -4.1 (no result: Statin myotox sup) | AID977621 inactive | AID977628 inactive
COC(=O)[C@@H]1[C@@H](CO)[C@@H]2Cn3c(cccc3=O)[C@H]1N2CCc1ccccc1	none
O=C(c1sc2ccccc2c1Cl)N1CCC2(CC1)OCCO2	Ecoli rRNA inh -19.6 (no result: E-selectin induc, FN deposition inh) | AID977621 inactive | AID977628 inactive
COc1cccc(-c2ccc([C@H]3[C@@H](CO)N4CCCCN(C(=O)Cc5ccncc5)C[C@@H]34)cc2)c1	none (no result: Statin myotox sup)
NP(=O)(Oc1ccccc1)Oc1ccccc1	none (no result: FGF22 binding-1, SIRT5 inh)
COC(=O)[C@H]1[C@H](CO)[C@H]2Cn3c(ccc(-c4ccccc4F)c3=O)[C@@H]1N2	none (no result: FN deposition inh)
O=C(c1ccc(F)cc1Cl)N1CCC2(CC1)OCCO2	none (no result: E-selectin induc, SIRT5 inh)
CC1([N+](=O)[O-])COP(=O)(NC2CC2)OC1 (stereo not drawn)	FGF22 binding-1 46.4 (no result: Statin myotox sup) | TSA no protein inactive
c1cncc(-c2ccc(C3[C@H]4CNC[C@@H]3N4CC3CC3)cc2)c1 (stereo partly drawn)	none (no result: Statin myotox sup, SIRT5 inh)
CN(C)Cc1c[nH]c2ccccc12	FGF22 binding-1 18.6 (no result: E-selectin induc, FN deposition inh) | FGF22 binding-2 inactive | TSA no protein inactive
CSc1ccc(CN2CCN(Cc3ccccc3Cl)CC2)cc1	Ecoli rRNA inh -22.5 (no result: E-selectin induc, Statin myotox sup) | AID977628 inconclusive
Oc1c(Br)cc(Br)cc1Br	Ecoli rRNA inh -21.4 (no result: E-selectin induc, SIRT5 inh, FN deposition inh) | AID977621 inactive | AID977628 inactive
Cc1cc(OCC(=O)NC(Cc2ccc(Cl)cc2)C(=O)O)c2c3c(c(=O)oc2c1)CCC3 (stereo not drawn)	FGF22 binding-1 1.7 (no result: E-selectin induc, FN deposition inh) | FGF22 binding-2 inactive | TSA no protein inactive
CC=Cc1ccc2n(c1=O)C[C@H]1[C@H](CO)[C@@H](C(=O)N(C)C)N[C@@H]21 (mixture of isomers)	FGF22 binding-1 1.7 | FGF22 binding-2 inactive | TSA no protein inactive
C=CCN(CC=C)Cc1c[nH]c2ccccc12	none (no result: E-selectin induc, Statin myotox sup, FN deposition inh)
O=C(O)[C@@H]1[C@@H](CO)[C@@H]2Cn3c(ccc(-c4ccccc4)c3=O)[C@H]1N2C(=O)C1CCCCC1	none (no result: FN deposition inh)
O=C(O)[C@@H]1[C@@H](CO)[C@@H]2Cn3c(ccc(-c4ccccc4)c3=O)[C@H]1N2S(=O)(=O)c1ccccc1F	none (no result: FN deposition inh)
O=C(N/N=C/c1c(O)n(C2CC2)c(=S)[nH]c1=O)c1ccccc1O	none (no result: Statin myotox sup, FGF22 binding-1, SIRT5 inh, Ecoli rRNA inh)
COC(=O)[C@@H]1[C@@H](CO)[C@@H]2Cn3c(ccc(-c4cccc(OC)c4)c3=O)[C@H]1N2C(=O)c1cnccn1	none (no result: FN deposition inh)
Cc1ccccc1-n1c(O)c(/C=N/NC(=O)c2ccccc2O)c(=O)[nH]c1=S	FGF22 binding-1 1.8 | FGF22 binding-2 inactive | TSA no protein inactive
COc1cccc(CN2CC3(C2)[C@H](c2ccccc2)[C@H](CO)N3C(=O)Cc2ccccc2)c1	none (no result: Statin myotox sup)
CC(C)OCCCNC(=O)c1c(N)n(Cc2cccs2)c2nc3ccccc3nc12	none (no result: E-selectin induc, FGF22 binding-1, SIRT5 inh, Ecoli rRNA inh, FN deposition inh)
Cc1c(C(=O)Nc2ccccc2)c2cc(O)ccc2n1Cc1ccccc1	Ecoli rRNA inh -19.8 | AID977621 inactive | AID977628 inconclusive
